# Assay outcomes from PubChem BioAssay.
# Hits are enriched below; roughly 9.8% of the tested compounds scored in any of these assays.
# Rad51 HR inh = human RAD51 strand exchange inhibitors, primary screen, biochemical, fluorescence | DNA repair protein RAD51 homolog 1 (Homo sapiens), Q06609 | AID 1385, 2008 | hit rate 0.085% among 200,000 | hRad51 DNA strand exchange, fluorescence dequenching | inhibition, % at 10 µM;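 active = inhibition above 40% at the single screening dose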
#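 Test system – preformed human Rad51 ssDNA filaments · Reagent – Donor/quencher-labelled 47-bp dsDNA substrate · Incubation – 37 °C 15-min filament assembly, 30-min compound preincubation, 15-min exchange · Signal – FRET fluorescence dequenching, excitation 485 nm, emission 520 nm · Read-out – percent inhibition from fluorescence, normalised to plate control and blank means · Benchmarks – plate control and blank wells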
# WT yeast gro inh = growth inhibition of WT strain, primary screen, mitochondrial fusion inhibitor project, WT and mutant strains, chemical genetic. mitochondrial fusion phenotypic screen. inhibition, % at 10 µM. hit rate 2.1% among 190,000. AID 1362, 2008; in the data active = inhibition above about 58%; tested in S. cerevisiae
# L major viab = Leishmania major promastigote growth inhibition, primary screen; hit rate 9% among 200,000; Leishmania major promastigotes, resazurin fluorescence viability; inhibition, % at 10 µM; in the data active = inhibition above about 50%;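 note: promastigotes grown with compound for 44 hours at 28 °C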
# PMI act = activators of human PMI, primary screen, biochemical, fluorescence intensity, near-Km mannose 6-phosphate; Mannose-6-phosphate isomerase (Homo sapiens), P34949; purified human PMI, coupled resazurin fluorescence, 20 min; stronger effect = higher value; 1 = vehicle control, 0 substrate-free wells; activation factor at 20 µM; hit rate 0.005% among 190,000;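 active = activation factor of 2 or more at 20 µM, relative to plate controls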
# Target sequence (P34949 whole entry, looked up): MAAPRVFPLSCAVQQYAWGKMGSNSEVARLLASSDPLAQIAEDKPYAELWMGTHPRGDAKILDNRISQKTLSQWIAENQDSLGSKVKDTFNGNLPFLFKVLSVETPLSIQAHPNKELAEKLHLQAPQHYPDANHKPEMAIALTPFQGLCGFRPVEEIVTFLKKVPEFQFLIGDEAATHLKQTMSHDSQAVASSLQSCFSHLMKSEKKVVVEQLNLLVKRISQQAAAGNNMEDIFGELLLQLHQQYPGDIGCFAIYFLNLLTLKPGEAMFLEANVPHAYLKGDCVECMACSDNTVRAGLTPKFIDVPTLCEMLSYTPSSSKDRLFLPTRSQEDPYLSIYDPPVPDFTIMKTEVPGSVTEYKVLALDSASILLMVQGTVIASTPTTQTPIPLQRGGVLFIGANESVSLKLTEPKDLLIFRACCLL
# PMI act satM6P = human PMI activators, high substrate, primary screen, biochemical, fluorescence intensity, near-saturating mannose 6-phosphate | Mannose-6-phosphate isomerase (Homo sapiens), P34949 | coupled PMI enzyme assay, resazurin fluorescence, 20 min; stronger effect = higher value; 1 = untreated enzyme, 0 = substrate-free blank | activation factor at 20 µM | hit rate 0.34% among 190,000 | AID 1216, 2008;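 active = activation factor of 2 or more at 20 µM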
#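 Material: human phosphomannose isomerase with PGI, G6PDH, diaphorase coupling enzymes. Quantity: 15 ng/mL PMI. Medium: HEPES pH 7.4 buffer with MgCl2 and Tween-20. Reagent: Near-saturating mannose-6-phosphate, 1.0 mM. Compound: 20 µM single dose. Times: enzyme reaction with compound 20 min at room temperature. Detection: resorufin fluorescence at Ex 544/Em 590 nm.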
# Calpain2 inh = inhibitors of pig calpain II, primary screen, biochemical, fluorogenic peptide substrate, 1536-well | purified calpain II, 30 min | inhibition, % at 16 µM | hit rate 0.37% among 220,000 | AID 1236, 2008;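 active = inhibition above about 50%, limit read from the data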
# Hits are given with their value; i = inactive; nt = no result shown.
SMILES,Rad51 HR inh,WT yeast gro inh,L major viab,PMI act,PMI act satM6P,Calpain2 inh
O=C(CSc1nc2ccccc2[nH]1)NCCc1ccc(Cl)cc1,i,i,56,i,i,i
CCC(C)(C)c1ccc(OCCCC[n+]2ccc(C)cc2)c(C(C)(C)CC)c1,i,98.9,100.5,i,i,i
COc1cc(OC)c(C(=O)NNC(=S)NC2CCCCC2)cc1OC,i,i,51,i,i,i
COC(=O)c1sccc1-c1ccc(/C=N/OC(=O)c2cccs2)o1,i,nt,nt,nt,nt,i
CCOc1ccc(NS(=O)(=O)c2cc(NC(=O)CCS(=O)(=O)c3ccc(C)cc3)ccc2OC)cc1,i,i,60,i,i,i
Cc1c(C(=O)Nc2ccccc2[N+](=O)[O-])csc1-c1ccccc1,i,74.0,i,i,i,i
Cc1nn(-c2ccccc2)c(Cl)c1C(=O)NCc1cccs1,i,i,i,i,i,i
Nc1c(C(O)(C(F)(F)F)C(F)(F)F)ccc2ccccc12,i,i,100,i,i,i
CCc1ccccc1NC(=O)c1ccc([N+](=O)[O-])s1,i,i,100,i,i,i
N#Cc1nc(COc2ccc(Cl)cc2)oc1NCc1ccc2c(c1)OCO2,i,i,75,i,i,i
Cc1nc2ccccc2n(CC(=O)Nc2cc(Cl)cc(Cl)c2)c1=O,i,i,i,i,i,i
Nc1ccc(N2CCN(c3ccc(F)cc3)CC2)cc1,i,i,78,i,i,i
CC1(C)COC(/C=C/c2ccc([N+](=O)[O-])cc2)=N1,nt,i,87.0,i,i,i
Cc1ccc(-c2csc(/C=C3\SC(C)C(=O)N3CC(=O)Nc3ccccc3F)n2)cc1 (centres undefined),i,nt,nt,nt,nt,67
CCOC(=O)c1sc(-c2ccc(Br)cc2)cc1N,i,i,i,i,i,i
CCOC(=O)Cc1nnc(NC(=O)CSc2nc3ccccc3[nH]2)s1,i,nt,nt,nt,nt,i
Cc1ccc(Cn2c(SC(C)C(N)=O)nc3ccccc3c2=O)cc1 (centres undefined),i,i,i,i,i,i
COc1ccc(/C=C(\NC(=O)c2ccccc2Cl)C(=O)NCCCC(=O)O)cc1,i,i,i,i,i,51.9
O=C(CCCc1c[nH]c2ccccc12)Nc1ccc(S(=O)(=O)Nc2ncccn2)cc1,i,nt,nt,nt,nt,i
O=C(Nc1cccc(Cl)c1)NC1CC2CCC(C1)N2Cc1cccs1 (centres undefined),i,i,i,i,i,i
O=C(NC1CCCCCCC1)NC1CCCCC1,i,i,i,i,i,i
COC1=C/C(=C/c2c(N)n3nc(-c4ccc(C)cc4)sc3nc2=O)C=CC1=O,i,i,74,i,i,i
CCOC(=O)c1cccc(NC(=O)c2ccc(N(C)C)cc2)c1,i,i,i,i,i,i
CCC(C)NC(=O)COc1ccc(OCc2ccccc2)cc1 (centres undefined),i,i,i,i,i,i
CCc1ccc2c(c1)C(c1ccncc1)=NNC(c1ccccc1)=N2,i,i,55,i,i,i
SMILES,Rad51 HR inh,WT yeast gro inh,L major viab,PMI act,PMI act satM6P,Calpain2 inh
CCOC(=O)c1cc2sccc2n1CC(=O)N1CCCc2ccccc21,i,i,92,i,i,i
CCC(=O)Nc1ccc(NC(=S)NC(=O)c2cc3ccccc3o2)cc1,nt,i,i,i,i,i
CCCCNCc1cc(Br)c(OCc2cccs2)c(OC)c1,i,i,101,i,i,i
O=C(NC(=S)NC1CCCCCC1)c1cncc(Br)c1,i,i,61,i,i,i
COc1ccc(OC)c(S(=O)(=O)Nc2cccc(F)c2)c1,nt,i,97,i,i,i
Cc1ccc(-n2nc3ccc(NC(=O)/C=C/c4ccco4)cc3n2)cc1,i,i,60,i,i,i
CC(C)NC(=O)NC(=O)COC(=O)c1ncc(Cl)c(Cl)c1Cl,i,i,i,i,i,i
Cc1cc([N+](=O)[O-])nn1CC(=O)c1ccccc1,i,i,i,i,i,i
CC(C)C[C@H](NC(=O)c1nc[nH]c1C(=O)NC1CCN(C(=O)OC(C)(C)C)CC1)C(=O)OCc1ccccc1,i,i,51,i,i,i
Cc1cccc(-c2nnc(SCC(=O)Nc3ncccn3)n2C)c1,i,i,i,i,i,i
COc1ccc(CNC(=O)C/C(C)=N/NC(=O)C23CC4CC(CC(C4)C2)C3)cc1,i,i,i,i,i,i
COc1ccc(CNC(=O)c2c([S-])n(-c3ccc(C)cc3)c3cccc[n+]23)cc1,i,i,i,i,i,i
Cn1cc(Br)c(C(=O)n2cc(Br)cn2)n1,i,i,i,i,i,i
CCCCCCCCNC(=O)c1cccnc1SCC(=O)Nc1ccccc1OC,i,i,82,i,i,i
CCOC(=O)C1=C(C)N=c2s/c(=C\c3ccc(OC(C)=O)cc3)c(=O)n2C1/C=C/c1ccccc1 (centres undefined),nt,i,100,i,i,i
O=C(Nc1ccccc1)OCCN1CCN(Cc2ccccc2)CCC1=O,i,i,i,i,i,i
C=CCNCCOCCOc1ccc(C)cc1[N+](=O)[O-],i,i,81,i,i,i
O=C(NCCN1C(=O)S/C(=C\c2cccnc2)C1=O)C1=NN(c2ccccc2)C(=O)CC1,i,i,i,i,i,i
COc1cc(-c2nc3ccc4ccccc4c3c3c2CCC3)ccc1O,i,79.1,i,i,i,i
C=CCn1cccc(C(=O)Nc2ccc(OCC)cc2)c1=O,i,i,i,i,i,i
Cc1cccc(Nc2nc(N)c([N+](=O)[O-])c(N3CC(C)CC(C)C3)n2)c1 (centres undefined),i,95.9,92.8,i,i,i
O=C(CCc1nc2ccccc2n1-c1ccccc1)NCCO,i,i,56,i,i,i
CN1CC(c2ccc(C#N)cc2)C2(COc3ccccc3C2=O)C12C(=O)Nc1ccccc12 (centres undefined),i,i,90,i,i,i
